Measured values published in ChEMBL document CHEMBL4428077, “Synthesis and Biological Evaluation of N-((1-(4-(Sulfonyl)piperazin-1-yl)cycloalkyl)methyl)benzamide Inhibitors of Glycine Transporter-1” (J Med Chem, 2016).
pIC50: −log10 of the molar value. Active and inactive are the calls of the source. No cut-off for these calls is given here.

Key:
[1] = Drug level in Sprague-Dawley rat CSF at 100 mg/kg, po measured 2 hrs post dose by LC-MS/MS analysis; assay type: ADME, organism-based, Cerebrospinal fluid; details: read-out: Drug uptake
Outline: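 Drug-naive Sprague−Dawley rats (n = 4−5/group) were dosed orally once in 5% Solutol plus 20% Captisol in 25 mM PBS, pH 2, and euthanized 2 h later by CO₂. CSF was drawn from the cisterna magna. Drug was measured in CSF, brain and plasma; data as mean ± SEM.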

Rattus norvegicus [2] = experiment: In vivo inhibition of glycine transporter-1 in Sprague-Dawley rat assessed as increase in CSF glycine level at 1 to 10 mg/kg, po qd for 5 days measured 48 hrs post last dose by LC-MS/MS analysis; assay type: functional, organism-based
Outline: (§1)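 Drug-naive Sprague-Dawley rats, n = 5 per group, dosed orally once daily for 5 days with vehicle or 1.6, 4.8 or 16.1 μmol/kg. Vehicle was 5% Solutol / 20% Captisol in 25 mM PBS, pH 2. Killed 2 h or 48 h after the last dose. CSF glycine was expressed as % of vehicle control (vehicle 2 h post last dose), mean ± SEM. Two-way ANOVA with Tukey test.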

[3] = Toxicity in Sprague-Dawley rat assessed as gross behavioral abnormality at 0.3 to 100 mg/kg, po; assay type: organism-based; details: in vivo
Outline: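 Drug-naive Sprague–Dawley rats (n = 5/group) received a single oral dose of 0.4–160.9 μmol/kg in 5% Solutol plus 20% Captisol in 25 mM PBS, pH 2, and were watched for gross behavioral abnormalities until sacrifice at 2 h.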

Rattus norvegicus [4] = experiment: In vivo inhibition of glycine transporter-1 in Sprague-Dawley rat assessed as increase in CSF glycine level at 1 to 10 mg/kg, po qd for 5 days; assay type: functional, organism-based; outline: as §1
Rattus norvegicus [5] = experiment: In vivo inhibition of glycine transporter-1 in Sprague-Dawley rat assessed as CSF glycine level at 30 mg/kg, po measured 2 hrs post dose by LC-MS/MS analysis relative to control; assay type: functional; design: scale not given: the % may be the effect or the level left
Outline: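 Drug-naive Sprague-Dawley rats, n = 5 per group, given acute oral doses of 0.4-160.9 μmol/kg (0.3-100 mg/kg). Vehicle was Solutol 5% in 20% Captisol / 25 mM PBS, pH 2. Killed 2 h post-dose. CSF glycine was quantified by LC-MS/MS with a deuterated-glycine standard and expressed as % vehicle control, mean ± SEM. Two-way ANOVA with Tukey test.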

[6] = Drug level in cynomolgus monkey plasma at 3 mg/kg, po measured at 1 hr post dose by LC-MS/MS analysis; assay type: ADME, organism-based, Macaca fascicularis
Cytochrome P450 2C9 = Cytochrome P450 2C9 (Homo sapiens, UniProt P11712); experiment: Inhibition of CYP2C9 (unknown origin); assay type: ADME
[7] = Tmax in cynomolgus monkey plasma at 5 mg/kg, po by LC-MS/MS analysis; assay type: ADME, organism-based, Macaca fascicularis
Outline: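 Three female cynomolgus monkeys per group, single dose: IV 1.5 μmol/kg in 5% DMSO/10% Solutol in saline, pH 6.5 (2 mL/kg), or PO 7.8 μmol/kg in 5% Solutol in 20% Captisol, 25 mM PBS, pH 2 (5 mL/kg). Parameters come from plasma concentration–time data; mean ± SD.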

[8] = Drug level in po dosed Sprague-Dawley rat brain measured 2 hrs post dose by LC-MS/MS analysis; assay type: ADME, organism-based; details: in vivo
[9] = Oral bioavailability in Sprague-Dawley rat at 10 mg/kg administered as single dose measured up to 24 hrs post dose by LC-MS/MS analysis; assay type: ADME, organism-based; details: in vivo
Outline: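 Male Sprague-Dawley rats, n = 3 per group. Dosing was 3.1 μmol/kg IV (5% DMSO / 10% Solutol in saline, 5 mL/kg) and 15.7 μmol/kg PO (5% Solutol / 10% Captisol in 25 mM PBS, pH 2). F = (AUC_INF,po × Dose_iv)/(AUC_INF,iv × Dose_po). Mean ± SD.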

[10] = Drug level in cynomolgus monkey plasma at 3 mg/kg, po measured at 0.5 hr post dose by LC-MS/MS analysis; assay type: ADME, organism-based, Macaca fascicularis
[11] = AUClast in Sprague-Dawley rat plasma at 10 mg/kg, po or 2 mg/kg, iv administered as single dose measured up to 24 hrs post dose by LC-MS/MS analysis; assay type: ADME, organism-based
Outline: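 Single-dose PK in drug-naive adult male Sprague−Dawley rats, n = 3 per group: 3.1 μmol/kg IV in 5% DMSO/10% Solutol in saline (5 mL/kg), or 15.7 μmol/kg PO in 5% Solutol/10% Captisol in 25 mM PBS, pH adjusted to 2 with HCl. Plasma parameters reported as mean ± SD.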

[12] = Drug level in cynomolgus monkey plasma at 3 mg/kg, po measured at 4 hrs post dose by LC-MS/MS analysis; assay type: ADME, organism-based, Macaca fascicularis
[13] = Drug level in cynomolgus monkey CSF at 10 mg/kg, po measured at 0.5 hr post dose by LC-MS/MS analysis; assay type: ADME, organism-based, Macaca fascicularis, Cerebrospinal fluid; details: read-out: Drug uptake
Outline: (§2)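 Cynomolgus monkeys (n = 3/group) fitted with subcutaneous CSF ports were dosed orally at 0.4−15.7 μmol/kg in 5% Solutol plus 20% Captisol in 25 mM PBS, pH 2. CSF (about 0.30 mL) and blood were sampled predose and at 0.5, 1, 2, 3, 4, 8, 12 and 24 h. Quantitation limit 1.0 ng/mL; mean ± SD.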

Cynomolgus monkey = experiment: In vivo inhibition of glycine transporter-1 in cynomolgus monkey assessed as CSF glycine level at 10 mg/kg, po measured up to 24 hrs post dose by LC-MS/MS analysis relative to control; assay type: functional, Macaca fascicularis; design: scale not given: the % may be the effect or the level left
Outline: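 Cynomolgus monkeys, n = 3 per group, given oral doses of 0.4, 1.5, 4.7 or 15.7 μmol/kg. Vehicle was 5% Solutol / 20% Captisol in 25 mM PBS, pH 2. CSF (about 0.30 mL) was drawn through subcutaneous ports with a sterile Huber needle predose and at 0.5, 1, 2, 3, 4, 8, 12 and 24 h. Matched blood was taken at each time. Mean ± SD.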

[14] = Intrinsic clearance in rat; assay type: ADME
[15] = Drug level in cynomolgus monkey CSF at 10 mg/kg, po measured at 12 hrs post dose by LC-MS/MS analysis; assay type: ADME, organism-based, Macaca fascicularis, Cerebrospinal fluid; details: read-out: Drug uptake; outline: as §2
[16] = Drug level in cynomolgus monkey CSF at 10 mg/kg, po measured at 3 hrs post dose by LC-MS/MS analysis; assay type: ADME, organism-based, Macaca fascicularis, Cerebrospinal fluid; details: read-out: Drug uptake; outline: as §2
[17] = Drug level in cynomolgus monkey plasma at 10 mg/kg, po measured at 12 hrs post dose by LC-MS/MS analysis; assay type: ADME, organism-based, Macaca fascicularis; outline: as §2
[18] = Cmax in cynomolgus monkey plasma at 5 mg/kg, po by LC-MS/MS analysis; assay type: ADME, organism-based, Macaca fascicularis; design: dose 5 mg/kg, route oral
Outline: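 Single-dose PK in female cynomolgus monkeys, n = 3 per group: 1.5 μmol/kg IV in 5% DMSO/10% Solutol in saline, pH 6.5 (2 mL/kg), or 7.8 μmol/kg PO in 5% Solutol in 20% Captisol, 25 mM PBS, pH 2 (5 mL/kg). Plasma parameters reported as mean ± SD.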

[19] = Drug level in cynomolgus monkey CSF at 10 mg/kg, po measured at 1 hr post dose by LC-MS/MS analysis; assay type: ADME, organism-based, Macaca fascicularis, Cerebrospinal fluid; details: read-out: Drug uptake; outline: as §2
[20] = Drug level in cynomolgus monkey plasma at 10 mg/kg, po measured at 0.5 hr post dose by LC-MS/MS analysis; assay type: ADME, organism-based, Macaca fascicularis; outline: as §2

Chain of Cytochrome P450 2C9 (P11712 whole entry): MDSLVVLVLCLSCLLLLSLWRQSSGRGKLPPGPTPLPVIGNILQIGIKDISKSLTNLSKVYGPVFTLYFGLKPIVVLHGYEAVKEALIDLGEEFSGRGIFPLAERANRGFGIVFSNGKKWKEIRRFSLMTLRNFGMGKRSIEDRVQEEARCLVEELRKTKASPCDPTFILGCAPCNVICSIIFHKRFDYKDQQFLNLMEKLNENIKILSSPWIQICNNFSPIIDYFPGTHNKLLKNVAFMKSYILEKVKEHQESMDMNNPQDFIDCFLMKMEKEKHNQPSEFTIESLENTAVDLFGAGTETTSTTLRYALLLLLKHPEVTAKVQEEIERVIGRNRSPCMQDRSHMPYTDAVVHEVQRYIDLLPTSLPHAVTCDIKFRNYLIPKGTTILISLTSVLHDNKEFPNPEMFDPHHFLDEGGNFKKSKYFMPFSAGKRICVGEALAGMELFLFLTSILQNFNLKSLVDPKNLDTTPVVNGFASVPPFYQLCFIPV

Compound: Cl.Cn1cc(S(=O)(=O)N2CCN(C3(CNC(=O)c4ccc(C(F)(F)F)cc4Cl)CCC(F)(F)CC3)CC2)nn1
- concentration at 2 h [1]: 7.6 nM
- inhibition (Rattus norvegicus [2]): inactive
- Activity [3]: Non-Toxic
- inhibition (Rattus norvegicus [4]): Active
- Activity (Rattus norvegicus [5]): 317.2%

Compound: CC(NC(=O)c1ccc(C(F)(F)F)cc1Cl)C1(N2CCN(S(=O)(=O)c3cn(C)nn3)CC2)CCC(F)(F)CC1.Cl (single isomer, unassigned; (+))
- concentration at 1 h [6]: 3.6 ng/mL
- pIC50 (Cytochrome P450 2C9): < 5.14
- Tmax [7]: 1.67 h
- Drug uptake [8]: Dose-dependent effect
- bioavailability [9]: 27.2%
- concentration at 0.5 h [10]: 1.6 ng/mL
- AUC(0-t) at 24 h [11]: 1960 ng·h/mL
- concentration at 4 h [12]: 3.7 ng/mL
- concentration at 0.5 h [13]: 1.8 ng/mL
- Activity (Cynomolgus monkey): >300%
- CL [14]: 6 microL/ml/min
- concentration at 12 h [15]: 5 ng/mL
- concentration at 3 h [16]: 11.3 ng/mL
- concentration at 12 h [17]: 135 ng/mL
- Cmax [18]: 105 ng/mL
- concentration at 1 h [19]: 5.9 ng/mL
- concentration at 0.5 h [20]: 67.9 ng/mL
